CXCR6 block: CXCR6 receptor inhibitors, primary screen, cell-based, beta-arrestin, luminescence, CHO-K1 PathHunter, 1536-well. 360,000 tested, 0.36% active. AID 602244, 2012. C-X-C chemokine receptor type 6 (Homo sapiens), O00574. inhibition, % at 20 µM; in the data active = inhibition above about 34%, passing the limit was not always enough;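 note: antagonist mode with CXCL16 agonist at 10 nM final; 0% = 10 nM CXCL16 with DMSO and 100% = unstimulated wells without agonist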
EBI2 block: EBI2 receptor antagonists, beta-arrestin recruitment, primary screen, cell-based, luminescence, 7a,25-OHC stimulation, uHTS; 7a,25-OHC stimulated; inhibition, % at 5 µM; 360,000 tested, 0.81% active; AID 651636, 2012; in the data active = inhibition above about 38%;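 note: enzyme fragment complementation signal reports receptor beta-arrestin coupling in cells; 0% = agonist plus DMSO wells and 100% = wells without agonist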
Target sequence (P32249 whole entry, looked up, the tested form may be a part): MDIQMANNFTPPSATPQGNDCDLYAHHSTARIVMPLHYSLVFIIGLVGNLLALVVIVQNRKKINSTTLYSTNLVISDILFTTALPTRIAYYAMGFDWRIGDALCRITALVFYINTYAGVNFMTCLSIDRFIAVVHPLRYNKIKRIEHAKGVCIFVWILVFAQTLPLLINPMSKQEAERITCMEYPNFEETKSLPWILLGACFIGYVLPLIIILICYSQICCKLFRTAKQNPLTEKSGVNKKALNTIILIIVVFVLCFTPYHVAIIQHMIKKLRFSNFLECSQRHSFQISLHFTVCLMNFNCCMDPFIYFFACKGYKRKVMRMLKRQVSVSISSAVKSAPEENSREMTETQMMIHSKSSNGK
CCR6 antagonist: CCR6 receptor antagonists, primary screen, cell-based, CHO-K1, luminescence, beta-arrestin, uHTS; CHO-K1 CCR6 PathHunter beta-arrestin, CCL20-stimulated; C-C chemokine receptor type 6 (Homo sapiens), P51684; 340,000 tested, 0.49% active; inhibition, % at 20 µM;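 active = compounds whose inhibition of the agonist-driven luminescence signal at 20 µM reaches about 50%, limit read from the data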;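 note: cells stimulated with CCL20 at 14 nM final; plate controls were DMSO with CCL20 for no effect and DMSO without agonist for full effect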
Target sequence (P51684 whole entry, looked up): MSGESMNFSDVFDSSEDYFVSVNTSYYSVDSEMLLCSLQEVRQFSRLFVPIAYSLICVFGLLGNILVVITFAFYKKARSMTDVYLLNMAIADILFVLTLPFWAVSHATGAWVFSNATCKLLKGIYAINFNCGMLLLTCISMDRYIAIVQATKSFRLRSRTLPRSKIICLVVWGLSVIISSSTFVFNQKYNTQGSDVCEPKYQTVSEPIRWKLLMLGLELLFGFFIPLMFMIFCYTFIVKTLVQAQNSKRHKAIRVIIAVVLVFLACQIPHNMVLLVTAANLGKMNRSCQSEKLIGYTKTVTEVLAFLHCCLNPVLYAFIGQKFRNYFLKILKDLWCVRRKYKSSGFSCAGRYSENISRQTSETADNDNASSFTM
HTR2A ag: mouse Htr2a agonists via beta-arrestin recruitment, primary screen, cell-based, luminescence; CHO-K1 mHTR2A beta-arrestin complementation; percent of 30 µM serotonin response; activation, % at 7.6 µM; AID 624169, 2012; 5-hydroxytryptamine receptor 2A (Mus musculus), P35363; 360,000 tested, 0.66% active;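 active = activation above a run cutoff, the mean activation of all tested compounds plus 3 SD, cut at about 14% in these data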;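 note: 0% = plate median of compound wells and 100% = 30 µM serotonin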
APJ antag: antagonists of human apelin receptor APJ, primary screen, CHO-K1 cells, beta-arrestin complementation, luminescence | P35414 | inhibition, % at 20 µM | 330,000 tested, 0.32% active;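 active = inhibition above about 40% at 20 µM, limit read from the data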;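 note: cells challenged with 10 nM apelin-13 agonist together with compound; plate controls were apelin-13 plus DMSO wells for no effect and DMSO wells lacking apelin-13 for full effect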
APJ agonist: agonists of human apelin receptor APJ, primary screen, CHO-K1 cells, PathHunter beta-arrestin, luminescence. 0% DMSO wells, 100% apelin. activation, % at 20 µM. 330,000 tested, 0.11% active;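 active = activation more than six SD over the plate average, tested at 20 µM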;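 note: 0% = DMSO alone and 100% = apelin-13 at 10 nM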
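Test system: CHO-K1 APJ beta-arrestin complementation cell line | Compound: Single test compound dose, 20 µM final, 1% DMSO | Incubation: Compound 90 min 25 °C, reagent 1 h | Measured by: beta-gal luminescence | Read-out basis: APJ–arrestin association signal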
EBI2 antag conf: EBI2 antagonist hit retest, beta-arrestin, confirmation, cell-based, single concentration, luminescence, 7a,25-OHC stimulation; shares compounds with EBI2 block; 7a,25-OHC antagonism; inhibition, % at 5 µM; 2,400 tested, 29% active;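 active = inhibition of at least 50%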
EBI2 ag: EBI2 agonist activity of antagonist hits, confirmation, counter-screen for EBI2 antagonist project, cell-based, single concentration, agonist mode, luminescence | EBI2-expressing cells, 60 min; 0% vehicle, 100% 7α,25-dihydroxycholesterol control | activation, % at 5 µM | 2,400 tested, under 10 active | shares compounds with EBI2 block;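 active = activation of at least 50%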
bGal cs: E. coli beta-galactosidase enzyme inhibition, confirmation, counter-screen for EBI2 antagonist project, biochemical, luminescence, single concentration | 2,400 tested, 1% active | AID 652176, 2013 | shares compounds with EBI2 block | inhibition, % at 5 µM | purified beta-galactosidase, luminescent Galacton Star, 15 min;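 active = replicate-average signal at least 3 plate SD below neutral wells, shown as high inhibition, flagging enzyme-inhibiting false positives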;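 note: 0% = DMSO wells with enzyme and 100% = wells lacking enzyme; higher means stronger loss of beta-gal luminescence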
The depositor's hits bear a star; x = not tested or not shown. Most compounds without a hit are left out; they make up all but 2.2% or so of the library.

SMILES	CXCR6 block	EBI2 block	CCR6 antagonist	HTR2A ag	APJ antag	APJ agonist	EBI2 antag conf	EBI2 ag	bGal cs
Cc1ccccc1OCCC(=O)Nc1ccc(S(=O)(=O)N2CCCC2)cc1	0.0	0.3	x	-0.7	x	x	x	x	x
Clc1ccc(-c2cc3nc(NCc4cccc(Cl)c4)ccn3n2)cc1	-12.9	27.4	x	-2.9	x	x	x	x	x
O=C(NCCC1=CCCCC1)C1CCCN(S(=O)(=O)c2ccccc2)C1 (stereo not given)	1.9	-5.2	5.4	-4.0	14.1	-2.8	x	x	x
COc1ccc(C(c2nnnn2Cc2ccccc2)N2CCN(C/C=C/c3ccccc3)CC2)cc1 (stereo not given)	15.8	49.6*	x	-6.7	x	x	20.2	1.4	-14.1
COc1cccc2sc(Nc3nc(-c4cc5ccccc5oc4=O)cs3)nc12	14.8	46.0*	24.1	2.6	x	x	20.3	-1.5	-10.2
COc1ccc(OC)c(NC(=O)CN(c2ccc(C)cc2)S(=O)(=O)c2c(C)noc2C)c1	0.5	48.2*	18.6	-0.6	10.9	-2.8	14.8	-1.1	-9.2
Cc1ccc(C2CCN(C(=O)Nc3ccc(F)cc3)C2)cc1 (stereo not given)	9.2	71.1*	6.8	0.7	-4.5	-2.4	53.8*	1.6	-2.5
Cc1cccc(C)c1NC(=O)C1(C)CSCC(=O)N1CCOc1ccccc1 (stereo not given)	x	-6.2	x	1.8	x	x	x	x	x
COc1ccc(Nc2ccc(Nc3ccc(OC)cc3)nn2)cc1	-6.0	69.4*	12.9	-1.3	5.7	4.6	30.6	0.8	-9.8
COC(=O)[C@@]12C[C@@H](CC(=O)N3CCC(c4ccccc4)CC3)C(=O)N(Cc3cccc4ccccc34)C1=CCC(C)(C)C2	x	7.1	x	-3.3	x	x	x	x	x
CC(C)Cc1ccc(-c2cc3nc(NCCc4ccc(S(N)(=O)=O)cc4)ccn3n2)cc1	-7.7	65.6*	x	-11.9	x	x	49.7	-0.8	-13.2
Cc1cc(Cl)ccc1Oc1ncc(-c2ccc(Cl)cc2)cn1	-2.8	59.5*	4.2	-3.4	-21.3	3.8	44.5	1.8	7.8
CN1CCN(C(=O)/C=C/c2c(F)cccc2Cl)CC1	0.3	-6.0	-10.5	-6.2	13.1	-3.1	x	x	x
C=Cc1ccc(C2=CC(=O)C[C@H](c3ccc(OC)cc3)C2)cc1	-4.8	77.1*	13.9	1.7	-26.4	-3.2	53.9*	0.2	12.1
O=C(Nc1ccccc1N1CCCCC1)C1CCN(C(=O)c2ccc(Cl)cc2)CC1	-0.7	57.6*	11.5	0.4	18.0	-8.5	5.5	1.8	-10.7
COCCN(C(=O)COC(=O)CC1CCCCC1)c1c(N)n(Cc2ccccc2)c(=O)[nH]c1=O	-1.0	-4.4	7.3	-1.4	10.8	-6.9	x	x	x
CCc1ccc(N2CC(C(=O)Nc3ccc(S(=O)(=O)NCC4CCCO4)cc3)CC2=O)cc1 (stereo not given)	4.9	60.5*	0.1	1.6	6.5	-2.0	64.5*	-1.6	-16.8
COC(C(=O)N/N=C(\C)c1ccc(C(C)(C)C)cc1)c1ccccc1 (stereo not given)	5.2	65.0*	16.5	0.2	-13.5	-4.6	24.2	-0.7	-10.3
COc1ccc(C(=O)NN/C(C)=C/C(=O)c2ccccc2)cc1	7.1	-5.5	22.9	-6.4	18.9	-2.9	x	x	x
COCCOC(=O)c1c(NC(=O)CN(C)c2ccccc2)sc(C(N)=O)c1C	6.7	88.0*	1.4	-2.6	-2.6	-2.8	53.9*	2.8	11.0
CCN(CC(=O)NCc1ccc(Cl)cc1)C(=O)/C=C/c1ccccc1	-4.4	76.2*	10.3	0.7	10.8	-3.7	34.0	1.2	0.0
CC1(Oc2ccccc2-c2ccno2)CCN(Cc2csc3ccccc23)C1 (stereo not given)	8.3	24.2	x	-0.8	x	x	x	x	x
CCOC(=O)N1CCC(N2CCCC(C(=O)c3cc(C)c(OC)c(C)c3)C2)CC1 (stereo not given)	-3.3	0.1	1.3	-3.1	16.8	-0.6	x	x	x
O=C1OCC(CO)(CO)N=C1NNc1ccccc1[N+](=O)[O-]	-3.9	7.9	4.4	-2.6	-2.8	-4.6	x	x	x
CCNC(=O)NC(=O)C(C)OC(=O)c1oc2ccccc2c1CSC1CCCCC1 (stereo not given)	-3.3	44.4*	13.5	0.6	6.1	-3.6	34.8	0.3	1.6
SMILES	CXCR6 block	EBI2 block	CCR6 antagonist	HTR2A ag	APJ antag	APJ agonist	EBI2 antag conf	EBI2 ag	bGal cs
N#CC1(NC(=O)CSc2nc3ccccc3o2)CCCCC1	-2.5	7.0	6.5	-2.4	-4.6	-0.4	x	x	x
O=C(NNC(=S)Nc1ccccc1)c1ccncc1	-3.2	-2.9	6.3	7.7	-5.1	-3.8	x	x	x
CCn1c(C(=O)OC)cc2c1ccn2-c1ccc(F)cc1	5.1	46.1*	16.3	-3.7	18.1	-4.2	20.4	-1.3	-8.0
CCCS(=O)(=O)NC(=O)C1(C)CCCN(C(=O)c2ccccc2OC(F)(F)F)C1 (stereo not given)	11.1	2.9	x	7.9	x	x	x	x	x
CCN(CC)c1ccc(NC(=O)COc2ccc(C)cc2)cc1	-8.4	48.2*	11.2	-7.5	-8.4	0.5	4.8	-0.5	-12.6
CCOC(=O)[C@]12CCC=C1N(Cc1ccc3c(c1)OCO3)C(=O)[C@H](CC(=O)N1CCN(C(=O)c3ccco3)CC1)C2	-1.0	1.0	x	0.5	x	x	x	x	x
Cc1cccc(N2CCN(C(=O)c3ccc4ncsc4c3)CC2)c1C	-3.3	74.2*	5.5	0.5	x	x	65.0*	-0.2	-12.8
O=C(c1[nH]c(C(F)(F)F)nc1-c1ccccc1)N1CCC(Cc2ccccc2)CC1	-0.4	-6.6	x	-3.9	x	x	x	x	x
CC(C)CNC(=O)C1(C)CCN1C(=O)c1ccc(C(C)(C)C)cc1 (stereo not given)	-4.6	-6.2	x	3.6	x	x	x	x	x
Cc1ccc(N=Nc2ccc(O)c3ncccc23)cc1	3.7	8.4	7.6	-2.9	x	x	x	x	x
CCOC(=O)c1[nH]c(C)c(C(=O)OCCN2C(=O)c3ccccc3C2=O)c1C	2.6	5.4	3.9	-2.9	1.6	0.7	x	x	x

Bioassay records from PubChem BioAssay.
